This note sets out measurements from ChEMBL document CHEMBL1127413, “Cephem sulfones as inactivators of human leukocyte elastase. 5. 7 alpha-Methoxy- and 7 alpha-chloro-1,1-dioxocephem 4-ketones” (J Med Chem, 1994).

Series [1] in a line: Chemical stability (T1/2 at pH 7.4). The conditions noted are these: buffer. It counts as physicochemical.
For the next series, the target named is T1, Neutrophil elastase (Homo sapiens, UniProt P08246).
T1 sequence (P08246 whole entry): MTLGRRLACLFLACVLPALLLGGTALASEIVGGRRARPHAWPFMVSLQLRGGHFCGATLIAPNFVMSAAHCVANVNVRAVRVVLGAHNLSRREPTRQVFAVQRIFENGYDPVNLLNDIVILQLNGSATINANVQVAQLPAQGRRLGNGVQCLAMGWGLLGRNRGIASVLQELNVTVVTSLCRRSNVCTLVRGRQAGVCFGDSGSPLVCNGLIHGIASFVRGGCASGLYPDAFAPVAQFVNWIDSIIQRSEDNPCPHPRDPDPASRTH
The series can be described thus: Inhibition constant (steady state) against Human Leukocyte Elastase (HLE). A digest of the protocol: (§1)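 HLE from human sputum, active-site titrated with MeO-Suc-Ala-Ala-Pro-Val-CH2Cl; 1–3 nM active enzyme. […] Substrate and inhibitor concentrations varied to derive kon and Ki(ss).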

The target in series [2] is T2, Neutrophil elastase (Homo sapiens) (UniProt P08246).
T2 sequence (whole entry): T1 sequence (P08246 whole entry)
The experiment in a line: Tested for inhibition of Human Leukocyte Elastase (HLE) in living polymorphonuclear leukocytes. Type of series: cell-based. More on the design: scale not given: the % may be the effect or the level left. A digest of the protocol: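 Human PMNs from citrated venous blood, 5 × 10^6 cells/mL, exposed to inhibitor (10 μg per mL, in DMSO) for 15 min at 37 °C, then washed three times. Stimulated with cytochalasin B for 5 min, then fMLP for 15 min. Supernatant elastase assayed with N-acetyl-Ala-Ala-Pro-Ala-7-(4-methyl)coumarylamide, 6 h at 25 °C, fluorescence read; DMSO-only controls.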

In series [3] the target is T2, Neutrophil elastase (Homo sapiens). The experiment in a line: Tested for the rate constant against Human Leukocyte Elastase (HLE) inactivation. A digest of the protocol:
as §1

Each structure is given as a SMILES string.

With `CO[C@H]1C(=O)N2C(C(=O)N3CCCC3)=C(CSc3nc(=O)c(=O)[nH]n3C)CS(=O)(=O)C12` (some centres not stated), the half-life (in general, the time in which the quantity being followed falls by half) in series [1] is 25 h. Further, at Neutrophil elastase, the Ki ss came out at 75 nM.

Compound `CO[C@H]1C(=O)N2C(C(=O)OC(C)(C)C)=C(CSc3ccccn3)CS(=O)(=O)C12` (some centres not stated) gave a half-life in series [1] of 5.1 h. The same compound came in with a Ki ss on Neutrophil elastase of 100 nM.

In series [1], `CO[C@H]1C(=O)N2C(C(=O)OC(C)(C)C)=C(CSc3nnnn3C)CS(=O)(=O)C12` (some centres not stated) had a half-life of 3.8 h. The compound further returned a Ki ss on Neutrophil elastase of 13 nM.

In the case of `CO[C@H]1C(=O)N2C(C(=O)SCC(NC(=O)OC(C)(C)C)C(=O)OC(c3ccccc3)c3ccccc3)=C(CSc3nnnn3C)CS(=O)(=O)[C@H]12` (some centres not stated), in series [2], the Activity was 8%.

The compound `CC(=O)OCC1=C(C(=O)Cc2ccccc2)N2C(=O)[C@H](Cl)C2S(=O)(=O)C1` (some centres not stated) had a half-life in series [1] of 0.2 h. In addition, on Neutrophil elastase, the Ki ss amounted to 100 nM.

In turn, `CO[C@H]1C(=O)N2C(C(=O)c3ccccc3)=C(C)CS(=O)(=O)C12` (some centres not stated) gave a half-life in series [1] of 26 h. The Ki ss at Neutrophil elastase is reported as 2700 nM.

`CC(=O)CCC1=C(COC(C)=O)CS(=O)(=O)C2[C@@H](Cl)C(=O)N12` (some centres not stated) had a half-life in series [1] of 10 h.

As to `CC1=C(C(=O)C(C)(C)C)N2C(=O)[C@H](Cl)C2S(=O)(=O)[C@@H]1Sc1nnnn1C` (some centres not stated), in series [1], the half-life is 3.2 h. The compound also displayed a Ki ss on Neutrophil elastase of 300 nM.

`CO[C@H]1C(=O)N2C(C(=O)C(C)(C)C)=C(CSc3ccccn3)CS(=O)(=O)C12` (some centres not stated) gave a half-life in series [1] of 28 h. Besides, the Ki ss at Neutrophil elastase stood at 12 nM.

As to `CO[C@H]1C(=O)N2C(C(=O)C(C)(C)C)=C(CSc3nnnn3C)CS(=O)(=O)C12` (some centres not stated), the half-life in series [1] is 24 h. On Neutrophil elastase, this compound registered a Ki ss of 34 nM.

Turning to `CO[C@H]1C(=O)N2C(C(=O)C(C)(C)C)=C(C)[C@@H](Sc3nnnn3C)S(=O)(=O)C12` (some centres not stated), the half-life in series [1] is 18 h. This compound displayed a Ki ss at Neutrophil elastase of 8 nM.

In series [1], `CC(=O)OCC1=C(C(=O)c2ccccc2)N2C(=O)[C@H](Cl)C2S(=O)(=O)C1` (some centres not stated) gave a half-life of 1.5 h. For the same compound, on Neutrophil elastase, the Ki ss was found to be 12 nM.

In the case of `CC1=C(C(=O)c2ccccc2)N2C(=O)[C@H](Cl)C2S(=O)(=O)C1` (some centres not stated), in series [1], the half-life was 2.3 h. At Neutrophil elastase, this compound came in with a Ki ss of 130 nM.

In the case of `CO[C@H]1C(=O)N2C(C(=O)C(C)(C)C)=C(C)[C@@H](OC=O)S(=O)(=O)C12` (some centres not stated), the half-life in series [1] was less than 0.5 h. Further, the Ki ss on Neutrophil elastase turned out to be 600 nM.

The compound `CO[C@H]1C(=O)N2C(C(=O)N3CCC[C@H]3C(=O)O)=C(COC(C)=O)CS(=O)(=O)C12` (some centres not stated) showed a half-life in series [1] of 18 h. The same compound registered a k on in series [3] of 1800 M⁻¹ s⁻¹. Besides, the Ki ss on Neutrophil elastase turned out to be 200 nM.

For `CO[C@H]1C(=O)N2C(C(=O)C(C)(C)C)=C(C)[C@@H](OC(=O)c3ccccc3)S(=O)(=O)C12` (some centres not stated), the half-life in series [1] was 24 h. The compound also gave a Ki ss at Neutrophil elastase of less than 2 nM.

The compound `CO[C@H]1C(=O)N2C(C(=O)C(C)(C)C)=C(C)[C@@H](Sc3nc(=O)c(=O)[nH]n3C)S(=O)(=O)C12` (some centres not stated) gave a half-life in series [1] of 21 h. The compound further registered a Ki ss at Neutrophil elastase of 26 nM.

With `CC(=O)OCC1=C(C(=O)C(C)(C)C)N2C(=O)[C@H](Cl)C2S(=O)(=O)[C@@H]1Sc1nnnn1C` (some centres not stated), the half-life in series [1] is 1.8 h. For the same compound, on Neutrophil elastase, the Ki ss is recorded as 140 nM.

Turning to `CO[C@H]1C(=O)N2C(C(=O)C(C)(C)C)=C(C)[C@@H](S(=O)(=O)c3ccccc3)S(=O)(=O)C12` (some centres not stated), the half-life in series [1] was 10 h. On Neutrophil elastase, this compound registered a Ki ss of 20 nM.

On to `CO[C@H]1C(=O)N2C(C(=O)C(C)(C)C)=C(C)[C@@H](Sc3ccccn3)S(=O)(=O)C12` (some centres not stated), for which the half-life in series [1] is 24 h. The Ki ss at Neutrophil elastase turned out to be 10 nM.

The compound `CO[C@H]1C(=O)N2C(C(=O)C(C)(C)C)=C(C)[C@@H](OC(=O)c3ccc(CSc4nc(=O)c(=O)[nH]n4C)cc3)S(=O)(=O)C12` (some centres not stated) had a half-life in series [1] of 7.5 h. On Neutrophil elastase, this compound returned a Ki ss of 2 nM.

Regarding `CO[C@H]1C(=O)N2C(C(=O)c3ccccc3)=C(CSc3nnnn3C)CS(=O)(=O)C12` (some centres not stated), the half-life in series [1] is 17 h. For the same compound, the Ki ss at Neutrophil elastase stood at 110 nM.

`CO[C@H]1C(=O)N2C(C(=O)C(C)(C)C)=C(C)[C@@H](OC(=O)C(C)(C)C)S(=O)(=O)C12` (some centres not stated): the half-life in series [1] was 54 h. This compound also had a Ki ss on Neutrophil elastase of less than 2 nM.

In the case of `CO[C@H]1C(=O)N2C(C(=O)C(C)(C)C)=C(C)[C@@H](Sc3nnc(C)s3)S(=O)(=O)C12` (some centres not stated), the half-life in series [1] was 27 h. The compound further showed a Ki ss on Neutrophil elastase of 12 nM.

In series [1], `CC1=C(C(=O)c2ccccc2)N2C(=O)[C@H](Cl)C2S(=O)(=O)[C@@H]1Sc1nnnn1C` (some centres not stated) gave a half-life of 4.1 h. The compound further showed a Ki ss on Neutrophil elastase of 270 nM.

`CCC(=O)C1=C(COC(C)=O)CS(=O)(=O)C2[C@@H](Cl)C(=O)N12` (some centres not stated): the half-life in series [1] is 1.1 h. On Neutrophil elastase, this compound showed a Ki ss of 11 nM.

Consider `CO[C@H]1C(=O)N2C(C(=O)C(C)(C)C)=C(CSc3nnnn3C)[C@@H](OC(=O)c3ccccc3)S(=O)(=O)C12` (some centres not stated), for which, in series [1], the half-life is 0.7 h. On Neutrophil elastase, this compound registered a Ki ss of less than 2 nM.

`CC1=C(C(=O)C(C)(C)C)N2C(=O)[C@H](Cl)C2S(=O)(=O)C1` (some centres not stated) showed a half-life in series [1] of 5.6 h. The same compound gave a Ki ss at Neutrophil elastase of 380 nM.

The compound `CO[C@H]1C(=O)N2C(C(=O)C(C)(C)C)=C(C)[C@@H](OC(=O)CCC(=O)c3ccccc3)S(=O)(=O)C12` (some centres not stated) gave a half-life in series [1] of 13 h. The Ki ss on Neutrophil elastase was less than 2 nM.

Turning to `CO[C@H]1C(=O)N2C(C(=O)C(C)(C)C)=C(C)[C@@H](OC(C)=O)S(=O)(=O)C12` (some centres not stated), the half-life in series [1] was 6.3 h. At Neutrophil elastase, this compound had a Ki ss of 4 nM.

Consider `CO[C@H]1C(=O)N2C(C(=O)C(C)(C)C)=C(COC(=O)c3ccccc3)[C@@H](OC(=O)c3ccccc3)S(=O)(=O)C12` (some centres not stated), for which the half-life in series [1] is 1.2 h. For the same compound, the Ki ss at Neutrophil elastase is less than 2 nM.

Compound `Cn1nnnc1SCC1=C(C(=O)C(C)(C)C)N2C(=O)[C@H](Cl)C2S(=O)(=O)C1` (some centres not stated) showed a half-life in series [1] of 3 h. The compound also came in with a Ki ss at Neutrophil elastase of 7 nM.

Take `CO[C@H]1C(=O)N2C(C(=O)C(C)(C)C)=C(COC(C)=O)[C@@H](Sc3nnnn3C)S(=O)(=O)C12` (some centres not stated): the half-life in series [1] is 10 h. The compound also returned a Ki ss on Neutrophil elastase of 6 nM.

As for `COCC1=C(C(=O)C(C)(C)C)N2C(=O)[C@H](Cl)C2S(=O)(=O)C1` (some centres not stated), the half-life in series [1] was 6.9 h. Moreover, at Neutrophil elastase, the Ki ss is on record as 170 nM.

Consider `CO[C@H]1C(=O)N2C(C(=O)c3ccccc3)=C(C)[C@@H](Sc3nnnn3C)S(=O)(=O)C12` (some centres not stated), for which the half-life in series [1] was 200 h. Also, at Neutrophil elastase, the Ki ss amounted to 1400 nM.

The compound `CO[C@H]1C(=O)N2C(C(=O)c3ccccc3)=C(CSc3nnnn3C)[C@@H](Sc3nnnn3C)S(=O)(=O)C12` (some centres not stated) showed a half-life in series [1] of 1400 h. Also, the Ki ss at Neutrophil elastase was determined as 55 nM.

Compound `CO[C@H]1C(=O)N2C(C(=O)C(C)(C)C)=C(C)CS(=O)(=O)C12` (some centres not stated) had a half-life in series [1] of 106 h. Also, the Ki ss at Neutrophil elastase was 1300 nM.

Take `CO[C@H]1C(=O)N2C(C(=O)C(C)(C)C)=C(COC(C)=O)CS(=O)(=O)C12` (some centres not stated): the half-life in series [1] is 14 h. The Ki ss at Neutrophil elastase worked out at 11 nM.

With `COC(=O)C1=C(COC(C)=O)CS(=O)(=O)C2[C@@H](Cl)C(=O)N12` (some centres not stated), the half-life in series [1] is 0.9 h. Besides, on Neutrophil elastase, the Ki ss turned out to be 12 nM.

The compound `CO[C@H]1C(=O)N2C(C(=O)OC(C)(C)C)=C(C)[C@@H](Sc3ccccn3)S(=O)(=O)C12` (some centres not stated) showed a half-life in series [1] of 4.1 h. The Ki ss at Neutrophil elastase amounted to 180 nM.

Take `CO[C@H]1C(=O)N2C(C(=O)C(C)(C)C)=C(CSc3nnnn3C)[C@@H](Sc3nnnn3C)S(=O)(=O)C12` (some centres not stated): in series [1], the half-life was 31 h. The compound further gave a Ki ss on Neutrophil elastase of 93 nM.

In series [1], `CO[C@H]1C(=O)N2C(C(=O)C(C)(C)C)=C(CSc3nc(=O)c(=O)[nH]n3C)CS(=O)(=O)C12` (some centres not stated) showed a half-life of 16 h. The compound also had a Ki ss at Neutrophil elastase of 27 nM.

The compound `CO[C@H]1C(=O)N2C(C(=O)C(C)(C)C)=C(C)[C@@H](OC(=O)c3ccc4ccccc4c3)S(=O)(=O)C12` (some centres not stated) had a half-life in series [1] of 33 h. Also, at Neutrophil elastase, the Ki ss was less than 2 nM.

For `CC(=O)OCC1=C(C(=O)C(C)(C)C)N2C(=O)[C@H](Cl)C2S(=O)(=O)C1` (some centres not stated), in series [1], the half-life is 3.9 h. The Ki ss at Neutrophil elastase is 4 nM.
